Measurements from the RNAGym collection of RNA variant scans (doi:10.1002/anie.201605470).

B1: Osa-1-4 twister ribozyme (parent)
chain: CCGCCUAACACUGCCAAUGCCGGUCCCAAGCCCGGAUAAAAGUGGAGGGGGCGG

Variants of: B1
Assay: self-cleavage, relative activity (ratio to wild type); higher = more cleavage; co-transcriptional
Outline: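 Values are relative activity: the fraction cleaved, normalised to wild type. A doped DNA template for a 54-nucleotide twister ribozyme from Oryza sativa had 97 % wild-type base and 1 % of each other base at the 48 positions downstream of the cleavage site. The RNA was transcribed in vitro for 2 h at 37 °C so that it could cleave itself co-transcriptionally, then sequenced deeply, with cleavage status scored from the presence or absence of upstream sequence in reads.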

Variant | self-cleavage
CCGCCUAACACUGCCAUUGCCGGUCCCAAGCCCGGAUAAUAGUGGAGGGGGCGG [A17U A40U] | 0.63
CCGCCUAACACUGCCAUUGCCGGUCCCAAGCCCGGAUAAGAGUGGAGGGGGCGG [A17U A40G] | 0.93
CCGCCUAACACUGCCAUUGCCGGUCCCAAGCCCGGAUAACAGUGGAGGGGGCGG [A17U A40C] | 0.09
CCGCCUAACACUGCCAGUGCCGGUCCCAAGCCCGGACAAAAGUGGAGGGGGCGG [A17G U37C] | 1.02
CCGCCUAACACUGCCAGUGCCGGUCCCAAGCCCGGAGAAAAGUGGAGGGGGCGG [A17G U37G] | 1.01
CCGCCUAACACUGCCAGUGCCGGUCCCAAGCCCGGAAAAAAGUGGAGGGGGCGG [A17G U37A] | 0.63
CCGCCUAACACUGCCAGUGCCGGUCCCAAGCCCGGAUAAAAGUGGAGGGGACGG [A17G G51A] | 0.44
CCGCCUAACACUGCCAGUGCCGGUCCCAAGCCCGGAUAAAAGUGGAGGGGUCGG [A17G G51U] | 0.3
CCGCCUAACACUGCCAGUGCCGGUCCCAAGCCCGGAUAAAAGUGGAGGGGCCGG [A17G G51C] | 0.14
CCGCCUAACACUGCCAUUGCCGGUCCUAAGCCCGGAUAAAAGUGGAGGGGGCGG [A17U C27U] | 0.25
CCGCCUAACACUGCCAUUGCCGGUCCAAAGCCCGGAUAAAAGUGGAGGGGGCGG [A17U C27A] | 0.29
CCGCCUAACACUGCCAUUGCCGGUCCGAAGCCCGGAUAAAAGUGGAGGGGGCGG [A17U C27G] | 0.13
CCGCCUAACACUGCCAGUGCCGGUCCCAAGCCCGGAUAAAAGCGGAGGGGGCGG [A17G U43C] | 0.72
CCGCCUAACACUGCCAGUGCCGGUCCCAAGCCCGGAUAAAAGGGGAGGGGGCGG [A17G U43G] | 0.51
CCGCCUAACACUGCCAGUGCCGGUCCCAAGCCCGGAUAAAAGAGGAGGGGGCGG [A17G U43A] | 0.81
CCGCCUAACACUGCCAGUGCCGGACCCAAGCCCGGAUAAAAGUGGAGGGGGCGG [A17G U24A] | 0.43
CCGCCUAACACUGCCAGUGCCGGGCCCAAGCCCGGAUAAAAGUGGAGGGGGCGG [A17G U24G] | 0.03
CCGCCUAACACUGCCAGUGCCGGCCCCAAGCCCGGAUAAAAGUGGAGGGGGCGG [A17G U24C] | 0.36
CCGCCUAACACUGCCAUUGCCGGUCCCAAGCCCGGCUAAAAGUGGAGGGGGCGG [A17U A36C] | 0.79
CCGCCUAACACUGCCAUUGCCGGUCCCAAGCCCGGGUAAAAGUGGAGGGGGCGG [A17U A36G] | 1.05
CCGCCUAACACUGCCAUUGCCGGUCCCAAGCCCGGUUAAAAGUGGAGGGGGCGG [A17U A36U] | 1.04
CCGCCUAACACUGCCAUUGCCGGUCCCAAGCCCGGAUAAACGUGGAGGGGGCGG [A17U A41C] | 0.98
CCGCCUAACACUGCCAUUGCCGGUCCCAAGCCCGGAUAAAGGUGGAGGGGGCGG [A17U A41G] | 0.9
CCGCCUAACACUGCCAUUGCCGGUCCCAAGCCCGGAUAAAUGUGGAGGGGGCGG [A17U A41U] | 0.96

Variant | self-cleavage
CCGCCUAACACUGCCAUUGCCGGUCCCAAGCGCGGAUAAAAGUGGAGGGGGCGG [A17U C32G] | 0.17
CCGCCUAACACUGCCAUUGCCGGUCCCAAGCUCGGAUAAAAGUGGAGGGGGCGG [A17U C32U] | 0.25
CCGCCUAACACUGCCAUUGCCGGUCCCAAGCACGGAUAAAAGUGGAGGGGGCGG [A17U C32A] | 0.13
CCGCCUAACACUGCCAUUGCCGGUUCCAAGCCCGGAUAAAAGUGGAGGGGGCGG [A17U C25U] | 0.93
CCGCCUAACACUGCCAUUGCCGGUACCAAGCCCGGAUAAAAGUGGAGGGGGCGG [A17U C25A] | 0.14
CCGCCUAACACUGCCAUUGCCGGUGCCAAGCCCGGAUAAAAGUGGAGGGGGCGG [A17U C25G] | 0.1
CCGCCUAACACUGCCAUUGCCGGUCCCAAGCCAGGAUAAAAGUGGAGGGGGCGG [A17U C33A] | 0.19
CCGCCUAACACUGCCAUUGCCGGUCCCAAGCCGGGAUAAAAGUGGAGGGGGCGG [A17U C33G] | 0.06
CCGCCUAACACUGCCAUUGCCGGUCCCAUGCCCGGAUAAAAGUGGAGGGGGCGG [A17U A29U] | 0.19
CCGCCUAACACUGCCAUUGCCGGUCCCAGGCCCGGAUAAAAGUGGAGGGGGCGG [A17U A29G] | 0.35
CCGCCUAACACUGCCAUUGCCGGUCCCACGCCCGGAUAAAAGUGGAGGGGGCGG [A17U A29C] | 0.05
CCGCCUAACACUGCCAUUGACGGUCCCAAGCCCGGAUAAAAGUGGAGGGGGCGG [A17U C20A] | 0.85
CCGCCUAACACUGCCAUUGGCGGUCCCAAGCCCGGAUAAAAGUGGAGGGGGCGG [A17U C20G] | 0.23
CCGCCUAACACUGCCAUUGUCGGUCCCAAGCCCGGAUAAAAGUGGAGGGGGCGG [A17U C20U] | 0.95
CCGCCUAACAUUGCCAUUGCCGGUCCCAAGCCCGGAUAAAAGUGGAGGGGGCGG [A17U C11U] | 0.86
CCGCCUAACAGUGCCAUUGCCGGUCCCAAGCCCGGAUAAAAGUGGAGGGGGCGG [A17U C11G] | 0.48
CCGCCUAACAAUGCCAUUGCCGGUCCCAAGCCCGGAUAAAAGUGGAGGGGGCGG [A17U C11A] | 0.7
CCGCCUAACACUGCCAUUGCCGGUCCCAAGCCCGGAUAAAAGUGGAGGGGGCGG [A17U] | 1.03
CCGCCUAACACUGCCAGUGCCGGUCCCAAGCCCGGAUAAAAGUGGAGGGGGCCG [A17G G53C] | 0.12
CCGCCUAACACUGCCAGUGCCGGUCCCAAGCCCGGAUAAAAGUGGAGGGGGCUG [A17G G53U] | 0.54
CCGCCUAACACUGCCAGUGCCGGUCCCAAGCCCGGAUAAAAGUGGAGGGGGCAG [A17G G53A] | 0.85
CCGCCUAACACUGCCAGUGCCGGUCCCAAGCCCGGAUAAAAGUGGAGGAGGCGG [A17G G49A] | 0.26
CCGCCUAACACUGCCAGUGCCGGUCCCAAGCCCGGAUAAAAGUGGAGGUGGCGG [A17G G49U] | 0.25
CCGCCUAACACUGCCAGUGCCGGUCCCAAGCCCGGAUAAAAGUGGAGGCGGCGG [A17G G49C] | 0.08
